# Screens deposited in PubChem BioAssay by Broad Institute.
# dFosB activator – activators of delta FosB homodimer, primary screen, biochemical, fluorescence polarization, TAMRA-CDK5 oligo, single point | Protein FosB (Mus musculus), P13346 | purified delta FosB; percent of positive-control signal above neutral wells | activation, % at 25 µM | 340,000 compounds, 0.99% hits;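 active = mean activation above about 17%, with every replicate also reaching it, limit read from the data, passing the limit was not always enough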
# Target sequence (P13346 whole entry, looked up): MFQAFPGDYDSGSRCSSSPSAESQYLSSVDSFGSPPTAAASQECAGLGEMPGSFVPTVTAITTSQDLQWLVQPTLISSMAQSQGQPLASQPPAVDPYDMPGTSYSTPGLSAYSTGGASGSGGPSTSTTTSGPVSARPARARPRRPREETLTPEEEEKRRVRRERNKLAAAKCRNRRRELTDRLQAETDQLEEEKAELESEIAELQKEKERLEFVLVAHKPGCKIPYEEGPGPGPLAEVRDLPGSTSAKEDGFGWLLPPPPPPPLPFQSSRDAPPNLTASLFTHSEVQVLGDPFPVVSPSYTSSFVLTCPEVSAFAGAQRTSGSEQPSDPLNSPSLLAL
# SR-BI DiI inh – inhibitors of SR-BI mediated HDL lipid uptake, primary screen, ldlA[mSR-BI] cells, fluorescence, single point. ldlA[mSR-BI] CHO cells, DiI-HDL uptake fluorescence, 3 h. inhibition, % at 12.5 µM. 320,000 compounds, 0.96% hits;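 active = mean replicate inhibition of at least 70% and a set share of replicates each scoring 70 or more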;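 note: 0% = median of neutral control wells and 100% = median of positive control wells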
# CDK5 p35 inh – inhibitors of human CDK5/p35 kinase, primary screen, biochemical, single concentration | 330,000 compounds, 0.01% hits | Cyclin-dependent kinase 5 (Homo sapiens) + Cyclin-dependent kinase 5 activator 1 (Homo … | Recombinant CDK5/p35, ADP-Glo luminescence, 60 min | inhibition, % at 10 µM;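 active = highest replicate inhibition of at least 50% and at least 75% of replicates reaching 50%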;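 note: plate controls were DMSO neutral control for no effect and GW8510 at 10 µM for full effect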
# SR-BI DiI-HDL act – activators of SR-BI mediated DiI-HDL uptake, primary screen, ldlA[mSR-BI] CHO cells, DiI fluorescence. 3 h; 100 = double the neutral-control signal. AID 504775, 2011. activation, % at 12.5 µM. 320,000 compounds, 0.096% hits;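 active = mean replicate activation of at least 60% and every replicate at or above 60%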;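 note: 0% = median plate neutral-control signal and 100% = twice that signal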
#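 system = CHO ldlA[mSR-BI] cells, LDL receptor-null, SR-BI overexpressing | medium = Ham's F12 with 0.5% BSA, HEPES 25 mM, pH 7.4 | probe or stimulus = DiI-HDL 10 µg/mL | compound dosing = single-point compound dose | incubation = compound exposure 3 h, 37 °C | technique = DiI fluorescence, bottom read | read-out = cell-associated DiI fluorescence as measure of HDL uptake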
# Active calls of the source: *; . = no result shown; ! = not confirmed by another sample. Most compounds without a hit are left out; they make up all but 2% or so of the library.
SMILES,dFosB activator,SR-BI DiI inh,CDK5 p35 inh,SR-BI DiI-HDL act
CCn1c(C)c(C)c2cc(C(=O)NCCN3CCCCCC3)ccc21,0,75*,1,-75
CC(C)C(NC(=O)C1CCC(C(C)(C)C)CC1)C(=O)NCCc1ccc(S(N)(=O)=O)cc1 (stereo not drawn),5,-13,0,13
CSc1nc2ccc(NC(=O)c3ccc(F)c(F)c3)cc2s1,-8,46,-1,-46
COc1ccc(Nc2nc(N3CCCC3)nc3ccccc23)c(OC)c1,39*,36,-1,-36
COc1cccc(NC(=O)CCCNC(=O)Cn2cnc3sc(C)c(C)c3c2=O)c1,-6,18,8,-18
CCSc1ccc([C@@H]2[C@@H]3C(=O)N(C)C(=O)[C@@H]3[C@]3(C(=O)OC)CCCCN23)cc1OC,-7,-67,-1,67*
CCCCCCCCCCOC(=O)Cn1c(COc2ccc(OC)cc2)[n+](C)c2ccccc21,40*!,-6,2,6
Cc1ccc(-c2cc(C(=O)Nc3cc(C)on3)c3ccccc3n2)c(C)c1,2,78*,-1,-78
Cc1ccc(C(=O)Nc2ccc(N3CCN(C(=O)c4ccco4)CC3)cc2)c(Cl)c1,-4,85*,0,-85
COc1cccc(OCc2cc(C(=O)NCc3cnc4ccccn34)no2)c1,0,10,-1,-10
CC[N+](CC)(CC)CCCCOc1ccc2c(c1)C(=O)c1cc(OCCCC[N+](CC)(CC)CC)ccc1-2,55*,-6,1,6
COc1ccc(/C=N/NC(=O)c2ccc(Br)cc2)c(OC)c1,-3,83*,0,-83
COc1cc(OC)c(NC(=O)c2cc3ccccc3cc2O)cc1Cl,-7,94*,-1,-94
Cc1sc(NC(=O)c2ccco2)nc1-c1ccc2c(c1)CC(C)N2C(=O)C1CC1 (stereo not drawn),-8,79*,0,-79
N#Cc1c(N)n(C2OC(CO)C(O)C2O)c2ncnc(N)c12 (stereo not drawn),-3,-23,57*,23
Cc1cc(N2CCC(C)CC2)n2nc(C)c(-c3ccccc3)c2n1,-1,75*,-2,-75
OC1(c2ccccc2)CNCCc2ccccc21 (stereo not drawn),4,-13,-2,13
O=C(NC(=S)Nc1nc2c(s1)CCCC2)c1ccc(C(=O)c2ccccc2)cc1,1,76*,-1,-76
CC(C)(C)C(C(=O)Oc1ccccc1)c1ccccc1 (stereo not drawn),1,21,1,-21
COc1ccc(CCN(C)C2CCCN(C(=O)CCC(F)(F)F)C2)cc1OC (stereo not drawn),-9,8,1,-8
Cc1ccccc1N(C(=O)c1snc(C(N)=O)c1N)C(C)C(=O)NC1CCCCC1 (stereo not drawn),-6,83*,-2,-83
CCn1c(C)c(C)c2cc(C(=O)NCCCN3CCCCCC3)ccc21,-1,57,2,-57
O=C(CSc1ccccc1F)NCC1(N2CCCCC2)CCCCC1,3,-32,-1,32
Nc1nc(NCc2ccco2)nc(Nc2ccccc2)c1[N+](=O)[O-],0,-9,-1,9
CC1(C)CC2(CC(c3ccc(F)cc3)c3ccc(O)cc3O2)NC(=S)N1 (stereo not drawn),0,47,3,-47
SMILES,dFosB activator,SR-BI DiI inh,CDK5 p35 inh,SR-BI DiI-HDL act
COc1cc(C(=O)NCCc2ccc(F)cc2)ccc1OCC(=O)N1CCOCC1,-8,-12,0,12
C=CCOC(=O)C1=C(C)NC(SCC(N)=O)=C(C#N)C1c1ccc(C)cc1 (stereo not drawn),-9,9,1,-9
COc1ccc(NC(=O)c2c(N)no[n+]2[O-])cc1,21*,-27,2,27
O=C(/C=C/c1ccc(Br)cc1)c1ccc(NC2=NCCCS2)cc1,20*,2,1,-2
CS(=O)(=O)c1ccc2nc(NC(=O)c3cccc([N+](=O)[O-])c3)sc2c1,1,10,1,-10
CCCCCCCCCCOC(=O)Cn1c(COc2ccccc2C)[n+](C)c2ccccc21,37*,-21,2,21
COCCN(C(=S)Nc1c(C)cccc1C)C(C)c1ccco1 (stereo not drawn),-4,.,0,.
CCOc1ccccc1CNC(=O)CCNS(=O)(=O)c1ccc2[nH]c(=O)oc2c1,2,-1,-2,1
C=CCOC(=O)C1=C(C)NC(SCC)=C(C#N)C1c1ccc(Cl)cc1 (stereo not drawn),-4,83*,0,-83
O=c1cc(Cn2ccnc2)c2cc(O)ccc2o1,-2,78*,2,-78
CCOc1ccc(OCCCC(=O)N2CCN(S(=O)(=O)c3ccc(Cl)cc3)CC2)cc1,-9,-10,0,10
Cc1ccc(-c2[nH]nc(N)c2N=Nc2ccccc2C)cc1,3,76*,0,-76
Cc1ccc(SCC(=O)OCC(=O)NCCc2ccc(S(N)(=O)=O)cc2)c(C)c1,-6,-2,-1,2
COc1ccc(OC)c(-c2cc(C(=O)Nc3c(C)nn(Cc4ccc(Cl)cc4)c3C)no2)c1,-6,78*,-2,-78
O=C(NNc1ccc([N+](=O)[O-])cn1)Nc1ccc(N=Nc2ccccc2)cc1,-9,100*,0,-100
COc1ccc(Br)cc1C(=O)Nc1cccc(C)c1,-2,75*,1,-75
Cc1ccc(N(CC(=O)NCc2ccc(F)cc2)S(=O)(=O)c2c(C)n[nH]c2C)cc1,-17,-17,-1,17
CCN(CC)c1nc(SCCOC(=O)Nc2ccccc2)nc(N(CC)CC)n1,-11,87*,0,-87
CCOc1ccc(-n2c(=O)c3c(C)c(C)sc3n(CC(=O)NCc3ccco3)c2=O)cc1,8,-13,0,13
O=C(Nc1ccc(F)cc1F)c1cc(-c2ccc3c(c2)OCO3)on1,1,.,-1,.
CC(C)CC(=O)Nc1c2c(nn1-c1cccc(Cl)c1)CS(=O)C2 (stereo not drawn),4,0,1,0
COc1cccc(NC(=O)Nc2nc(-c3ccc(OC)c(OC)c3)cs2)c1,0,77*,2,-77
COc1ccc2nc(C)c3c(c2c1)OC(C(C)(Cl)Br)C3 (stereo not drawn),-5,71*,-1,-71
COc1cccc(C(=S)N2CCCC2)c1OC,-5,-20,0,20
CC(C)(C)OC(=O)N1CCC(CNC(=O)c2cccs2)CC1,-4,-7,-3,6
O=[N+]([O-])c1ccc(/C=N/Nc2nc(N3CCOCC3)nc(N3CCOCC3)n2)cc1,4,14,0,-14
COc1ccc(NCC(=O)Nc2ccc(C#N)cc2)cc1Cl,0,95*,-1,-95
